Assay [1] concerns the target T1, Alpha-1D adrenergic receptor (Rattus norvegicus, UniProt P23944).
T1 sequence (P23944 whole entry): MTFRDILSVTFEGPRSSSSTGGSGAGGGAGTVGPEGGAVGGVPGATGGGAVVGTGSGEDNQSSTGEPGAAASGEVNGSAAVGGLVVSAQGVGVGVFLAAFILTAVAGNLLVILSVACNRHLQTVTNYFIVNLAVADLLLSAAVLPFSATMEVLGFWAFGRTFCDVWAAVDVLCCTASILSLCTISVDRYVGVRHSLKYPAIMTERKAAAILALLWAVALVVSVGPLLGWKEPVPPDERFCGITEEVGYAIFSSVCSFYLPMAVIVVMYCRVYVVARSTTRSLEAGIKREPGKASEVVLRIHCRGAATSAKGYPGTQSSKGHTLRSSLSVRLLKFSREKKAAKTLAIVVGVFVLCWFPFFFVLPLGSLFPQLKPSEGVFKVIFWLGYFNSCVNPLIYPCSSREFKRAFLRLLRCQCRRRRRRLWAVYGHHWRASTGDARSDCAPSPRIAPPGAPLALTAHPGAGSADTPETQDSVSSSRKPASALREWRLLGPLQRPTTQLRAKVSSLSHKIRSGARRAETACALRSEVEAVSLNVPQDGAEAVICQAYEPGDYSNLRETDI
Kind of assay: Antagonistic activity against rat aorta for affinity estimates representative of the Alpha-1D adrenergic receptor. Format: functional, tissue-based. The note with it: read-out: pA2 (converted). The essentials:
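Isolated smooth-muscle tissue with cumulative norepinephrine concentration–effect curves (rat aorta, human lower urinary tract). Affinity obtained by full Schild regression for some antagonists. […] Competitive, reversible interaction at a single subtype assumed.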

For assay [2], the target named is T2, Alpha-1A adrenergic receptor (Oryctolagus cuniculus, UniProt O02824).
T2 sequence (O02824 whole entry): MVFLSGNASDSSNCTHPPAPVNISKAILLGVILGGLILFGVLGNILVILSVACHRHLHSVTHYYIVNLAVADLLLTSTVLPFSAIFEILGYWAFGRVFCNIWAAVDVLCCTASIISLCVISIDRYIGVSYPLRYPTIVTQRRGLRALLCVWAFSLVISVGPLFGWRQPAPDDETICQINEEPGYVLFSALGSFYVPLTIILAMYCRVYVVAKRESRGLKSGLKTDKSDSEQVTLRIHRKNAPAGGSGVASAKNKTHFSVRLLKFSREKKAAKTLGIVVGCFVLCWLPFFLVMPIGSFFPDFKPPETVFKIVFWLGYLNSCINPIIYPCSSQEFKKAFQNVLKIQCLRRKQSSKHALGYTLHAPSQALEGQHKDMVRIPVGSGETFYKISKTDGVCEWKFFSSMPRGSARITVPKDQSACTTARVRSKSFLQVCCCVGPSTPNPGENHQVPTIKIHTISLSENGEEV
Kind of assay: Antagonistic activity against alpha 1A/1L receptor was assessed in a rabbit bladder neck functional assay. The conditions noted are these: read-out: pA2 (converted).

Assay [3] has as its target T3, Alpha-1A adrenergic receptor (Bos taurus, UniProt P18130).
T3 sequence (P18130 whole entry): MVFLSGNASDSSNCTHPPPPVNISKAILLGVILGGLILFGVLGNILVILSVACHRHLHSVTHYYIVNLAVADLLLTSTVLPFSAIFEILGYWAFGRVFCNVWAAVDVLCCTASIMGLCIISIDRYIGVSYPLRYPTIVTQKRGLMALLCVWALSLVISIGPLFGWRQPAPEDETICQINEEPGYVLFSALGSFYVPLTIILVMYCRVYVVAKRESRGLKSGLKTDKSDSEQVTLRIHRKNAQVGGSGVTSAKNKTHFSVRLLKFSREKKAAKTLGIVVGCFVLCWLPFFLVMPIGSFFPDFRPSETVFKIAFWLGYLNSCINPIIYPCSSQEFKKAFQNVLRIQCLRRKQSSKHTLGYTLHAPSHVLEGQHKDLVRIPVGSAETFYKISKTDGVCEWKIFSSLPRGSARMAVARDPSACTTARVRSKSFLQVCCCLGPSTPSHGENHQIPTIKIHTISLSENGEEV
The assay is described as follows: In vitro for the displacement of [3H]prazosin binding to bovine Alpha-1A adrenergic receptor. Background: Displacement assays read how much labelled ligand stays bound in the presence of the test substance.

With `COc1ccccc1N1CCN(CCCNc2ncc(C#N)cc2C(=O)N(C)C)CC1`, the results for the Kb in assay [1] and in assay [2] were 20 nM and 0.794 nM, respectively.
Consider `CSc1ccccc1N1CCN(CCCNc2ncccc2C(=O)N(C)C)CC1`, for which the Kb in assay [1] was 31.6 nM; in assay [2], 0.631 nM.
Take `CN(C)C(=O)c1cccnc1NCCCN1CCN(c2ccccc2C(F)(F)F)CC1`: the Kb in assay [1] was 316 nM; in assay [2] it was 12.6 nM.
As usually defined, the Ki is the equilibrium dissociation constant of an inhibitor or competing ligand from its target. A higher Ki goes with a looser hold on the target. Molecule `Cc1cccc(C)c1N1CCN(CCCNc2ncccc2C(=O)N(C)C)CC1` gave a Ki in assay [3] of 7.94 nM.
As to `COc1cc(F)ccc1N1CCN(CCCNc2c(C(=O)N(C)C)c[nH]c3ccn[n+]2-3)CC1`, the Kb is 100 nM in assay [1] and 0.631 nM in assay [2].
In the same order, the values of `CN(C)C(=O)c1cccnc1NCCCN1CCN(c2ccccc2OC(F)(F)F)CC1` are 100 nM and 3.16 nM.
For `CN(C)C(=O)c1cccnc1NCCCN1CCN(c2ccccc2O)CC1`, the Kb in assay [1] was 63.1 nM; in assay [2] it was 5.01 nM.
With `COc1cc(F)ccc1N1CCN(CCCNc2c(C(=O)N(C)C)cnc3c(C(N)=O)cccc23)CC1`, the values for the Kb in assay [1] and in assay [2] were 158 nM and 0.501 nM, respectively.
Consider `CNC(=O)c1cccnc1NCCCN1CCN(c2ccccc2OC)CC1`, for which the figures for the Kb in assay [1] and in assay [2] were 3.16 nM and 1 nM, respectively.
Turning to `COc1ccccc1N1CCN(CCCNc2ccc(C(=O)N(C)C)cn2)CC1`, the Kb is 31.6 nM in assay [1] and 25.1 nM in assay [2].
Regarding `COc1ccccc1N1CCN(CCCOc2ccccc2C(=O)N(C)C)CC1`, the Kb was 31.6 nM in assay [1] and 3.98 nM in assay [2].
Take `CN(C)C(=O)c1cccnc1NCCCN1CCN(c2ccccc2OCC(C)(C)C)CC1`: the Kb in assay [1] was 50.1 nM. In assay [3], this molecule showed a Ki of 0.794 nM.
Regarding `CN(C)C(=O)c1cnc2ccccc2c1NCCCN1CCN(c2ccccc2OCC(F)(F)F)CC1`, the Kb in assay [1] was 100 nM; in assay [2], 3.98 nM.
For `COc1ccccc1N1CCN(CCCNc2ncccc2C(N)=O)CC1`, in assay [1], the Kb was 10 nM. In assay [3], this molecule showed an inhibition constant Ki of 0.126 nM.
For the molecule `CC(C)c1ccccc1N1CCN(CCCNc2ncccc2C(=O)N(C)C)CC1`, the Kb in assay [1] was 63.1 nM; in assay [2] it was 0.398 nM.
For `CCOc1ccccc1OCCNC1CCN(c2ncccc2C(=O)N(C)C)CC1`, the Kb in assay [1] was 15.8 nM. Further, affinity in assay [3] was put at a Ki of 3.16 nM.
With `CN(C)C(=O)c1cccnc1NCCCN1CCN(c2ccccc2C#N)CC1`, the values for the Kb in assay [1] and in assay [2] were 10 nM and 2 nM, respectively.
On to `COc1ccc(N2CCN(CCCNc3ncccc3C(=O)N(C)C)CC2)c(OC)c1`, for which the Kb was 1000 nM in assay [1] and 31.6 nM in assay [2].
For `Cc1noc2ncc(C(=O)N(C)C)c(NCCCN3CCN(c4ccccc4OCC(F)(F)F)CC3)c12`, the figures for the Kb in assay [1] and in assay [2] were 79.4 nM and 1.58 nM, respectively.
Regarding `Cc1cnccc1N1CCN(CCCNc2ncccc2C(=O)N(C)C)CC1`, the Kb in assay [2] is 200 nM.
`CN(C)C(=O)c1cccnc1NCCCN1CCN(c2ccccc2OCC(F)(F)F)CC1`: the Kb in assay [1] is 15.8 nM; in assay [2], 0.1 nM.
On to `COc1ccccc1N1CCN(CCC(=O)Nc2ccccc2C(=O)N(C)C)CC1`, for which, in assay [1], the Kb is 63.1 nM. The Ki in assay [3] is 1.58 nM.
As to `CN(C)C(=O)c1cccnc1NCCCN1CCN(c2ccccc2-c2ncco2)CC1`, the figures for the Kb in assay [1] and in assay [2] were 25.1 nM and 0.316 nM, respectively.
Regarding `CCOc1ccccc1N1CCN(CCCNc2ncccc2C(=O)N(C)C)CC1`, the Kb in assay [1] is 7.94 nM; in assay [2], 0.501 nM.
For the molecule `COc1ccccc1N1CCN(CCCNc2ncncc2C(=O)N(C)C)CC1`, the Kb is 50.1 nM in assay [1] and 3.98 nM in assay [2].
With `COc1cc(F)ccc1N1CCN(CCCNc2c(C(=O)N(C)C)cnc3c(C)cccc23)CC1`, the figures for the Kb in assay [1] and in assay [2] were 316 nM and 7.94 nM, respectively.
As to `COc1ccccc1N1CCN(CCCNc2ccncc2C(=O)N(C(C)C)C(C)C)CC1`, the Kb in assay [1] is 251 nM. The affinity in assay [3], expressed as Ki, was 1.58 nM.
Take `COc1ccccc1N1CCN(CCCNc2ccccc2C(=O)c2ccccc2)CC1`: the figures for the Kb in assay [1] and in assay [2] were 10 nM and 31.6 nM, respectively.
In the case of `COc1cc(F)ccc1N1CCN(CCCNc2c(C(=O)N(C)C)cnc3nc(C)ccc23)CC1`, the Kb in assay [1] is 631 nM; in assay [2], 1.26 nM.
In the case of `COc1ccccc1N1CCN(CCCNc2ccc(C)cc2C(=O)N(C)C)CC1`, the Kb in assay [1] was 20 nM; in assay [2], 0.501 nM.
For `CN(C)C(=O)c1cnc2c(c(C(C)(C)C)nn2C)c1NCCCN1CCN(c2ccccc2OCC(F)(F)F)CC1`, the Kb was 63.1 nM in assay [1] and 2.51 nM in assay [2].
As to `CNC(=O)c1cnc2c(c(C)nn2C)c1NCCCN1CCN(c2ccccc2OCC(F)(F)F)CC1`, the Kb in assay [1] was 3.98 nM; in assay [2], 0.1 nM.
For `COc1cc(F)ccc1N1CCN(CCCNc2c(C(=O)N(C)C)cnc3c(C#N)cccc23)CC1`, the Kb in assay [1] was 398 nM; in assay [2], 1.26 nM.
For `CCCc1ccccc1N1CCN(CCCNc2ncccc2C(=O)N(C)C)CC1` the same measures were 31.6 nM and 0.2 nM.
For `COc1ccccc1N1CCN(CCCNc2ncccc2C(=O)C2CC2)CC1`, the Kb was 2 nM in assay [1] and 0.501 nM in assay [2].
As to `CN(C)C(=O)c1cccnc1NCCCN1CCN(c2ccccc2C2CC2)CC1`, the Kb was 63.1 nM in assay [1] and 0.631 nM in assay [2].
Turning to `Cc1ccc(N2CCN(CCCNc3ncccc3C(=O)N(C)C)CC2)c(-n2cccc2)c1`, the Kb in assay [1] was 12.6 nM; in assay [2], 0.02 nM.
For `CN(C)C(=O)c1cnc2c(Cl)cccc2c1NCCCN1CCN(c2ccccc2OCC(F)(F)F)CC1`, the Kb is 126 nM in assay [1] and 0.794 nM in assay [2].
For `COc1cc(O)ccc1N1CCN(CCCNc2ncccc2C(=O)N(C)C)CC1` the same measures were 79.4 nM and 12.6 nM.
For `COc1ccccc1N1CCN(CCCNc2ncc(O)cc2C(=O)N(C)C)CC1` the same measures were 10 nM and 2 nM.
Take `COc1ccccc1N1CCN(CCCNc2ncccc2C(=O)N2CCCC2)CC1`: in assay [1], the Kb is 20 nM. In addition, the affinity in assay [3], expressed as Ki, was 0.794 nM.
`Cc1nn(C)c2ncc(C(=O)N(C)C)c(NCCCN3CCN(c4ccc(F)cc4-c4ncco4)CC3)c12`: the Kb is 200 nM in assay [1] and 0.126 nM in assay [2].
On to `COc1ccccc1N1CCN(CCCNc2ncccc2C(=O)C(C)(C)C)CC1`, for which the Kb in assay [1] was 6.31 nM. Besides, the inhibition constant Ki in assay [3] was 0.398 nM.
On to `COc1cc(C)ccc1N1CCN(CCCNc2ncccc2C(=O)N(C)C)CC1`, for which the figures for the Kb in assay [1] and in assay [2] were 39.8 nM and 0.794 nM, respectively.
For the molecule `CN(C)C(=O)c1cccnc1NCCCN1CCN(c2ccccc2Cc2ccccc2)CC1`, the Kb in assay [1] is 79.4 nM; in assay [2], 6.31 nM.
`COc1cc(F)ccc1N1CCN(CCCNc2c(C(=O)N(C)C)c[nH]c3c(Cl)cn[n+]2-3)CC1`: the values for the Kb in assay [1] and in assay [2] were 158 nM and 0.794 nM, respectively.
For `COc1ccccc1N1CCN(CCCSc2ccccc2C(=O)N(C)C)CC1` the same measures were 12.6 nM and 2 nM.
Consider `COc1cc(F)ccc1N1CCN(CCCNc2c(C(=O)N(C)C)cnc3c2nc(C)n3C)CC1`, for which the Kb was 79.4 nM in assay [1] and 0.631 nM in assay [2].
With `CN(C)C(=O)c1cccnc1N1CCC(NCCOc2ccccc2-c2cncnc2)CC1`, the Kb in assay [1] is 2510 nM; in assay [2], 20 nM.
In the case of `COc1ccccc1N1CCN(CCCNc2cccc(C)c2C(=O)N(C)C)CC1`, the results for the Kb in assay [1] and in assay [2] were 63.1 nM and 3.16 nM, respectively.

The values are drawn from ChEMBL document CHEMBL1130120, “N-arylpiperazinyl-N'-propylamino derivatives of heteroaryl amides as functional uroselective alpha 1-adrenoceptor antagonists” (J Med Chem, 1997).
